An excerpt weighted towards active compounds, which were near 1.9% of everything screened.
Ins promoter up: MIN6 insulin promoter up-regulation; AID 1625; z-score at 5 µM; 0.3% of 190,000 active; MIN6 insulin promoter-GFP reporter, high-content imaging; active compounds read high;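 active = z-score above 3 at 5 µM with at least 500 cells counted in the well; inconclusive = wells under 500 cells, flagged as cytotoxic or low count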
HSV augment: increases HSV replication in cells. HSV replication augmentation in cells, fold increase. maximum fold increase. 0.005% of 220,000 active; in the data active = maximum fold increase above about 1.5; inconclusive = no clear call, values can overlap the other calls; tested in PC3 cells
Furin inh: human furin inhibition. P09958. purified furin, fluorogenic substrate cleavage. inhibition, % at 20 µM or 30 µM. 0.061% of 220,000 active; in the data active = inhibition above about 25%
Target sequence (P09958 108-714 limits assumed): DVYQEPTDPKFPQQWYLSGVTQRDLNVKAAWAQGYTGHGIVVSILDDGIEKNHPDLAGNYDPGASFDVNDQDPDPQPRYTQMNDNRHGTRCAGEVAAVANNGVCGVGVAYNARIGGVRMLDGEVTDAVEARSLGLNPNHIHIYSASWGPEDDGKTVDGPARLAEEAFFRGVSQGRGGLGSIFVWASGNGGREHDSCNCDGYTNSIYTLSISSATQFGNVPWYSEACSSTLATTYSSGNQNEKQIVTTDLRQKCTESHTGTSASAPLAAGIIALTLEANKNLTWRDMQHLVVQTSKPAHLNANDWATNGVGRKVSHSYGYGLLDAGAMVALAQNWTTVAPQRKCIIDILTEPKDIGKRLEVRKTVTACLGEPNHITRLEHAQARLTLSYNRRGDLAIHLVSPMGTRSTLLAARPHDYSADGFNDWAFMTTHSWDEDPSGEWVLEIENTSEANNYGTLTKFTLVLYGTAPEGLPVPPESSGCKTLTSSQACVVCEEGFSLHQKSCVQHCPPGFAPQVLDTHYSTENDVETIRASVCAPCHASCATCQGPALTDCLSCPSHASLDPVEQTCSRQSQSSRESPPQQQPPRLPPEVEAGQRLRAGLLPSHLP
bCat nuc transl: modulators of beta-catenin nuclear translocation. nuclear translocation activity, % at 5 µM. 0.3% of 190,000 active. HeLa beta-catenin nuclear translocation, immunofluorescence imaging. AID 1665;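 active = nuclear translocation activity above 50% at 5 µM, with a well cell count of 50 or more; inconclusive = wells under 50 cells across six images, flagged as toxic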;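 note: per-cell ratio of nuclear to cytoplasmic median beta-catenin stain intensity; plate controls were DMSO negative control for no effect and GSK-3 inhibitor IX positive control for full effect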
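System: Human HeLa cells, endogenous beta-catenin | Compound dosing: 5 µM primary, 0.02–20 µM confirmation | Timing: 24 h compound exposure at 37°C, 5% CO2 | Measured by: Fluorescence imaging of beta-catenin antibody stain plus DAPI | Read-out basis: % activation of per-cell nuclear versus cytoplasmic median beta-catenin signal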
Autophagy mod: modulators of autophagy | AID 463193 | 0.98% of 190,000 active | calls only at 10 µM (by protocol) | MEF GFP-LC3 puncta imaging; test concentration mostly 10 µM;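 active = percentage of spot-positive cells more than 3 SD above its plate mean, without a fluorescence outlier flag or 80% toxicity; inconclusive = no clear call, values can overlap the other calls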;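 note: spot-positive cell cutoff set from DMSO-treated cells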
MT stabilizer: stabilizes microtubules in HeLa cells. HeLa tubulin immunostaining HCS, 24 h; share of cells brighter than vehicle mean+2SD. % tubulin-high responders, % at 10 µM. 0.83% of 200,000 active;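 active = plate Z-score above 3 for both tubulin-high and condensed-nucleus cell shares, with cell loss under 80%, at 10 µM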;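 note: anti alpha tubulin signal scored within the nucleus-defined area of each cell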
Active calls of the source: *; i = inactive; ? = inconclusive; . = no result given; + = active, no number.

SMILES	Ins promoter up	HSV augment	Furin inh	bCat nuc transl	Autophagy mod	MT stabilizer
O=C(COC(=O)[C@H](Cc1ccccc1)NC(=O)c1ccco1)NC(c1ccccc1)c1ccccc1	0.24	i	3	-1	i	3
CCCn1cnc2c(cnn2-c2ccc(F)cc2)c1=O	.	i	-19	-1	+	6
O=C(COC(=O)c1ccccc1)NCC1CCCO1 (centres undefined)	.	i	-23	-8	i	1
Cc1cc(C)n(C(=O)CCC2COc3ccccc3O2)n1 (centres undefined)	3.5*	i	-23	.	i	2
Cc1cc(/C=C2\C(=N)N3N=CSC3=NC2=O)c(C)n1Cc1ccccc1	.	i	-12	-1	.	.
Nc1ncc(-n2cncn2)c(-c2ccc(Cl)cc2)n1	.	i	-17	1	i	3
CCOc1cc(C(=O)N/N=C/C(Br)=C/c2ccccc2)cc(OCC)c1OCC	-0.19	i	-22	.	i	9.1*
Cc1nc(NC(=O)c2ccc(Cl)cc2)sc1Cc1ccc2c(c1)OCO2	0.23	i	-18	.	i	13*
NC(=O)c1ccccc1NC(=O)CCc1ccccc1	-0.1	i	-22	0	i	5
Cc1cccc(CN(C(=S)Nc2c(C)cccc2C)c2cccnc2)c1	1.4	i	3	2	i	4
Cc1cc(C)nc(SCc2ccc(C(=O)N/N=C/c3ccncc3)cc2)n1	0.18	i	-3	0	i	2
COc1cccc(NC(=O)CSc2nc3ccccc3c(=O)n2Cc2cccs2)c1	.	i	-12	-1	+	2
CC(OCCN1CCCC1)(c1ccc(F)cc1)c1ccc(F)cc1	-2.1	i	-18	-1	i	5
CCOc1cc(/C=N/NC(=O)c2cccnc2)ccc1OC(=O)c1ccco1	0.13	i	-9	0	i	2
CCCCOc1ccc2c(c1)/C(=C(\C(Cl)=C(Cl)Cl)[N+](=O)[O-])N2	0.02	i	-2	0	i	9.9*
CCOc1ccc(/C(C)=N/NC(=O)Cn2nc([N+](=O)[O-])cc2C)cc1	0.4	i	-10	0	.	.
COc1cc2c3nnc(-c4ccc(F)cc4)c-3cn(Cc3ccccc3F)c2cc1OC	6.3*	?	-44	0	+	3
Nc1cc(-c2cccc(Br)c2)nn1Cc1ccccc1	0.27	i	-1	0	+	3
COc1ccc(CN(C(C)=O)c2cccc(C)c2C)cc1	0.42	i	-16	10	i	43*
Cc1nc(Nc2ccc3c(c2)OCCO3)c2c(C)c(C)sc2n1	-1.4	i	-11	1	i	2
CCCOc1c(OC)cccc1C1CC(=O)Nc2cc3c(cc21)OCO3 (centres undefined)	0.11	i	-7	-1	i	37*
COc1ccc(/C=N/n2c(=O)[nH]c3c([nH]c4ccc(F)cc43)c2=O)cc1CN1CCCCC1	-0.17	i	-54	-2	.	.
CC1CCc2c(sc3nn[nH]c(=O)c23)C1 (centres undefined)	4.2*	i	0	.	i	4
COC(=O)NC(=S)Nc1ccc(Oc2ccc(Cl)cc2)c(Cl)c1	0.27	i	-19	3	i	1
CC(C)c1ccc(NC(=O)C(c2ccccc2)N(C)C(=O)CCc2c[nH]c3ccccc23)cc1 (centres undefined)	.	i	.	.	.	.
SMILES	Ins promoter up	HSV augment	Furin inh	bCat nuc transl	Autophagy mod	MT stabilizer
CC1(c2nnc(Cc3ccccc3)o2)CC(c2cccnc2)=NO1 (centres undefined)	.	i	.	.	.	.
CC(C)C1S/C(=N/N=C/c2ccco2)NC1=O (centres undefined)	3.2*	i	-6	-2	i	2
C=CCN1C(=O)/C(=C/c2ccc(N(C)C)cc2)S/C1=N\c1nnc(CC)s1	.	.	-9	4	+	3
CN(C)CCOC(=O)c1ccc2c(c1)S(=O)(=O)c1ccccc1C2=O	0.44	i	-21	-1	.	.
COc1ccc(-n2nnnc2-c2cnc(N3CCCC3)nc2C(F)(F)F)cc1	-0.37	i	-3	0	i	2
COc1ccc(NC2=CC(=O)CC(c3ccccc3)C2)c(OC)c1 (centres undefined)	-0.79	i	-10	82*	i	32*
NC1=NC2(CCCCC2)N=C(Nc2ccc(F)cc2F)N1	0.11	i	-29	1	i	2
OCCNc1c2ccccc2nc2c(F)c(F)c(F)c(F)c12	0.51	.	-16	56*	i	2
CCOC(=O)C1CCCN(S(=O)(=O)c2ccc(OC)c3ccccc23)C1 (centres undefined)	0.41	i	-23	.	i	11*
Cc1cc(-c2nc3ncccc3o2)ccc1NC(=S)NC(=O)c1ccco1	-1.4	i	-19	1	i	2
N#C/C(=C/c1ccc(CNC(=O)C(=O)Nc2cc(Cl)cc(Cl)c2)o1)C(=O)NCc1cccnc1	0.02	i	-20	0	i	5
Clc1ccc(Cn2cccc2C2=NCCO2)cc1	-0.66	i	-15	0	i	2
Cc1cccc(Nc2nc(-c3c(C)nc4ccccn34)cs2)c1	-1.1	i	3	38	i	21*
CC1CCN(c2nc3c(c(=O)n(C)c(=O)n3C)n2CCSc2nc3ccccc3s2)CC1	-0.31	i	-22	0	i	3
Cc1cc(N2C(=O)c3ccccc3C2=O)n(C)n1	3.8*	i	-17	-5	.	.
CCN(CC)c1ccc2cc(-c3nnc(-c4ccncc4)o3)c(=O)oc2c1	4.4*	?	-21	.	+	3
CCn1c(C)c(P(c2ccccc2)c2ccccc2)[n+]2ccccc12	?	i	-24	1	i	3
CC(C)(C)c1ccc(C(CC(=O)O)NC(=O)Cc2ccc(F)cc2)cc1 (centres undefined)	.	i	-6	0	i	5
O=C(NCc1ccc(Cl)cc1)c1noc2c1CCCCC2	-0.12	i	-24	-1	i	3
Cc1cc(C)nc(-n2ncc3c2CC(c2ccccc2)CC3=O)n1 (centres undefined)	1.2	i	-2	-2	i	3
CC(=O)Nc1ccc(S(=O)(=O)N2CCN(Cc3cccs3)CC2)cc1	-0.03	i	-14	0	i	4
CN1CC=C2C(C#N)=C(N)C(C#N)(C#N)C(c3cccc(Cl)c3Cl)C2C1 (centres undefined)	.	i	-21	1	+	3
COc1cc(/C=N/Nc2nc(Nc3ccccc3)nc(-n3nc(C)cc3C)n2)cc(OC)c1OC	.	i	-29	-2	+	5
CSc1cccc(NC(=S)N2CCC(N(C)C3CCCCC3C)CC2)c1 (centres undefined)	0.08	i	-4	1	i	2
Cc1ccc(CNC(=O)CCC2CCCN(Cc3cccc4cccnc34)C2)o1 (centres undefined)	-0.6	i	-29	0	i	3
O=c1c(N2CCOCC2)c(N2CCOCC2)c1=O	3*	i	-14	1	.	.

Compound activity (PubChem BioAssay)
